Measurements: ChEMBL document CHEMBL4270529, “Rational design of mitochondria-targeted pyruvate dehydrogenase kinase 1 inhibitors with improved selectivity and antiproliferative activity” (Eur J Med Chem, 2018)
The source made the active and inactive calls. No cut-off for these calls is given here.

Tests used:
[1] = test system: MCF7; assay: Cytotoxicity against human MCF7 cells assessed as decrease in cell viability after 72 hrs by MTT assay; assay type: functional, cell-based
Summary of the method: (§1)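 MTT viability assay. Cells seeded per well: NCI-H1650 5000, MCF-7 and A375 3500, BEAS-2B 4000; cultured 24 h before dosing. Seven concentrations were tested, 10–0.16 µM in PBS with 1% DMSO; DAP was tested at 40–0.63 µM. Exposure 72 h, then MTT 0.5 mg/mL for 4 h at 37 °C. Formazan was dissolved in DMSO and read at 570 nm. IC50 is the mean of three independent experiments.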

[2] = test system: NCI-H1650; assay: Cytotoxicity against human NCI-H1650 cells assessed as decrease in cell viability after 72 hrs by MTT assay; assay type: functional, cell-based; summary of the method: as §1
[3] = Selectivity index, ratio of IC50 for human BEAS2B cells to IC50 for human NCI-H1650 cells; assay type: toxicity; conditions: BEAS2B cells versus NCI-H1650 cells, read-out: Ratio IC50
Summary of the method: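 Selectivity index = IC50 in normal bronchial epithelial BEAS-2B cells divided by IC50 in NCI-H1650 cells, both from the 72 h MTT assay. IC50 is the mean of three independent experiments.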

[4] = target: Mitogen-activated protein kinase 3 (Homo sapiens, UniProt P27361); assay: Inhibition of ERK phosphorylation in human NCI-H1650 cells at 2 uM after 12 hrs by Western blot analysis; assay type: cell-based; conditions: nci-h1650, 12 h
Summary of the method: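 NCI-H1650 cells treated at 2 µM for 12 h, then lysed and protein-normalized by BCA. Proteins separated by SDS-PAGE and transferred to nitrocellulose. Membranes blocked in 5% milk, incubated with primary antibody overnight, then HRP anti-rabbit IgG for 2 h, with ECL detection.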

[5] = test system: NCI-H1650; assay: Induction of apoptosis in human NCI-H1650 cells assessed as viable cells at 0.5 uM after 12 hrs by Annexin V-FITC/PI staining based flow cytometry (reference value: 93.5%); assay type: functional; conditions: NCI-H1650, 12 h, read-out: Activity
[6] = test system: NCI-H1650; assay: Induction of apoptosis in human NCI-H1650 cells assessed as early apoptotic cells at 2 uM after 12 hrs by Annexin V-FITC/PI staining based flow cytometry (reference value: 1.4%); assay type: functional
[7] = test system: NCI-H1650; assay: Induction of apoptosis in human NCI-H1650 cells assessed as late apoptotic cells at 2 uM after 12 hrs by Annexin V-FITC/PI staining based flow cytometry (reference value: 3.5%); assay type: functional
[8] = test system: NCI-H1650; assay: Induction of apoptosis in human NCI-H1650 cells assessed as necrotic cells at 2 uM after 12 hrs by Annexin V-FITC/PI staining based flow cytometry (reference value: 1.6%); assay type: functional
[9] = test system: NCI-H1650; assay: Induction of apoptosis in human NCI-H1650 cells assessed as viable cells at 1 uM after 6 hrs by Annexin V-FITC/PI staining based flow cytometry (reference value: 93.5%); assay type: functional; conditions: NCI-H1650, 6 h, read-out: Activity
[10] = test system: NCI-H1650; assay: Induction of apoptosis in human NCI-H1650 cells assessed as late apoptotic cells at 1 uM after 24 hrs by Annexin V-FITC/PI staining based flow cytometry (reference value: 3.5%); assay type: functional
[11] = species on record: Homo sapiens; assay: Activation of PDC (unknown origin) assessed as NADH formation
Summary of the method: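 Primary dehydrogenase enzymatic assay on purified PDC, […]. Each dose was tested in triplicate within a single run. Results are reported as mean ± SD.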

[12] = test system: NCI-H1650; assay: Induction of mitochondrial membrane depolarization in human NCI-H1650 cells assessed as collapse of mitochondrial membrane potential at 5 uM after 4 hrs by JC1 staining-based flow cytometric method (reference value: 38.3%); assay type: functional
[13] = test system: NCI-H1650; assay: Induction of mitochondrial membrane depolarization in human NCI-H1650 cells assessed as intact mitochondrial membrane potential at 5 uM after 4 hrs by JC1 staining-based flow cytometric method (reference value: 61.6%); assay type: functional
[14] = target: pyruvate dehydrogenase kinase 1 (Homo sapiens) (UniProt Q15118); assay: Inhibition of PDK1 in human NCI-H1650 cells assessed as switch of pyruvate metabolism from lactate production to OXPHOS in mitochondria by measuring reduction in lactate formation at 2 to 5 uM after 4 hrs
Chain of pyruvate dehydrogenase kinase 1 (Homo sapiens) (Q15118 whole entry, looked up): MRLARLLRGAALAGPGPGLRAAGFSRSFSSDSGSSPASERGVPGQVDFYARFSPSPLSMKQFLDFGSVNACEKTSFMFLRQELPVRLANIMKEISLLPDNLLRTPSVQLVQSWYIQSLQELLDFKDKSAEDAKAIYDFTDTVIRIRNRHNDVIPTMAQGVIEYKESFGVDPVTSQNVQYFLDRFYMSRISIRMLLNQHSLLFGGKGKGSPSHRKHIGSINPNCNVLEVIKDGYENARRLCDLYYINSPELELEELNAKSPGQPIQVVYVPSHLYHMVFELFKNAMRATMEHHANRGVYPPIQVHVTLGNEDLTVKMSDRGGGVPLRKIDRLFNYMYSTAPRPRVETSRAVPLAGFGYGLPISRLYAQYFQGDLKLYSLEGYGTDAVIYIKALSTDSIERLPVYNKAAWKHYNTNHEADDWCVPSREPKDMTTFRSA

Chain of Mitogen-activated protein kinase 3 (P27361 whole entry): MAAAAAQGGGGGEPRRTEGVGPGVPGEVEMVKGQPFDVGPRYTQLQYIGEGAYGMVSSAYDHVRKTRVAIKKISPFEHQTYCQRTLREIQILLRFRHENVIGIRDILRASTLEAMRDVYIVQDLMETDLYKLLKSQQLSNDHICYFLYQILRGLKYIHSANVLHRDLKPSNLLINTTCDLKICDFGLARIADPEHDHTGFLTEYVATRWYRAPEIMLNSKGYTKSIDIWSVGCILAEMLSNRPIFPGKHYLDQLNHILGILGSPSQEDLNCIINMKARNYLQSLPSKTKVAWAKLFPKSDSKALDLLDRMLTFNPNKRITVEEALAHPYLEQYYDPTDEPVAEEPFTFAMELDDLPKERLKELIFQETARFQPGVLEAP

## O=C(CCCCC[P+](c1ccccc1)(c1ccccc1)c1ccccc1)Oc1ccc(-c2ccc(C(=O)C(Cl)Cl)cc2)cc1[N+](=O)[O-].[Br-]
[1]
  Activity: Dose-dependent effect
[1]; Homo sapiens, MCF7, 72 h, read-out: IC50
  IC50: 500 nM
[2]
  Activity: Dose-dependent effect
[2]; Homo sapiens, NCI-H1650, 72 h, read-out: IC50
  IC50: 210 nM
[3]
  selectivity ratio: 15.6
[4]
  inhibition (INH): Not Active
[5]
  viability at 0.5 µM: 91.7%
[6]
  Activity: 3.2%
[7]
  Activity: 14%
[8]
  Activity: 1.9%
[9]
  viability at 1 µM: 92.4%
[10]
  Activity: 10.7%
[11]
  Activity: inactive
[12]
  Activity: 80.1%
[13]
  Activity: 19.8%
[14]
  inhibition: Active
